Reference: ChEMBL document CHEMBL4402512, “In vitro and in silico elucidation of antidiabetic and anti-inflammatory activities of bioactive compounds from Momordica charantia L” (Bioorg Med Chem, 2019)
The source made the active and inactive calls. No cut-off for these calls is given here.

Columns and labels:
[1] = target: Alpha amylase (Homo sapiens) (UniProt P0DUB6); assay: Inhibition of alpha-amylase (unknown origin) assessed as reduction in conversion of starch to glucose at 0.87 mM incubated for 1 hr relative to control
In short: (§1)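 α-Amylase inhibition was measured by a published protocol with minor modifications. Test compounds were added at 10 and 20 µL, stated as equivalent to 0.43 and 0.86 mM. Acarbose was used at 0.067 and 0.13 mM. Runs were in triplicate with three biological replications and averaged, reported as mean ± SD with one-way ANOVA.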

[2] = system: Saccharomyces cerevisiae; assay: Inhibition of Saccharomyces cerevisiae alpha-glucosidase at 1.3 mM pre-incubated for 15 mins before p-nitrophenyl alpha-D-glucopyranoside substrate addition and measured after 30 mins
In short: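 The enzyme was Saccharomyces cerevisiae α-glucosidase, assayed by a published protocol with slight modifications. Each compound was tested at two levels, 10 and 20 µL. Acarbose served as positive control. Runs were in triplicate with three biological replications, reported as mean ± SD and analysed by one-way ANOVA.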

[3] = system: RAW264.7; assay: Anti-inflammatory activity in mouse RAW264.7 cells assessed as reduction in IL-1beta mRNA expression at 25 uM pre-incubated for 1 hr before […] for 18 hrs by qRT-PCR analysis; format: functional, cell-based
In short: (§2)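 RAW 264.7 murine macrophages grown in RPMI 1640 with 10% FBS, penicillin/streptomycin, 37 °C, 5% CO2. Seeded at 5.0 × 10^5 cells/well and held 24 h, then given 25 μM compound for 1 h before LPS (1 µg/mL) for a further 18 h. Total RNA was extracted, 500 ng was reverse-transcribed to cDNA, and target mRNA was quantified by qRT-PCR.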

[4] = system: RAW264.7; assay: Anti-inflammatory activity in mouse RAW264.7 cells assessed as reduction in iNOS mRNA expression at 25 uM pre-incubated for 1 hr before […] for 18 hrs by qRT-PCR analysis; format: functional, cell-based; in short: as §2
[5] = system: RAW264.7; assay: Anti-inflammatory activity in mouse RAW264.7 cells assessed as reduction in NFkappaB mRNA expression at 25 uM pre-incubated for 1 hr before […] for 18 hrs by qRT-PCR analysis; format: functional, cell-based; in short: as §2
[6] = system: RAW264.7; assay: Anti-inflammatory activity in mouse RAW264.7 cells assessed as reduction in Cox2 mRNA expression at 25 uM pre-incubated for 1 hr before […] for 18 hrs by qRT-PCR analysis; format: functional, cell-based; in short: as §2
[7] = system: RAW264.7; assay: Anti-inflammatory activity in mouse RAW264.7 cells assessed as reduction in IL6 mRNA expression at 25 uM pre-incubated for 1 hr before […] for 18 hrs by qRT-PCR analysis; format: functional, cell-based; in short: as §2
[8] = system: RAW264.7; assay: Anti-inflammatory activity in mouse RAW264.7 cells assessed as reduction in TNFalpha mRNA expression at 25 uM pre-incubated for 1 hr before […] for 18 hrs by qRT-PCR analysis; format: functional, cell-based; in short: as §2
[9] = target: Alpha amylase (Homo sapiens) (UniProt P0DUB6); assay: Inhibition of alpha-amylase (unknown origin) assessed as reduction in conversion of starch to glucose at 0.13 mM incubated for 1 hr relative to control; in short: as §1

Chain of Alpha amylase (Homo sapiens) (P0DUB6 whole entry, looked up): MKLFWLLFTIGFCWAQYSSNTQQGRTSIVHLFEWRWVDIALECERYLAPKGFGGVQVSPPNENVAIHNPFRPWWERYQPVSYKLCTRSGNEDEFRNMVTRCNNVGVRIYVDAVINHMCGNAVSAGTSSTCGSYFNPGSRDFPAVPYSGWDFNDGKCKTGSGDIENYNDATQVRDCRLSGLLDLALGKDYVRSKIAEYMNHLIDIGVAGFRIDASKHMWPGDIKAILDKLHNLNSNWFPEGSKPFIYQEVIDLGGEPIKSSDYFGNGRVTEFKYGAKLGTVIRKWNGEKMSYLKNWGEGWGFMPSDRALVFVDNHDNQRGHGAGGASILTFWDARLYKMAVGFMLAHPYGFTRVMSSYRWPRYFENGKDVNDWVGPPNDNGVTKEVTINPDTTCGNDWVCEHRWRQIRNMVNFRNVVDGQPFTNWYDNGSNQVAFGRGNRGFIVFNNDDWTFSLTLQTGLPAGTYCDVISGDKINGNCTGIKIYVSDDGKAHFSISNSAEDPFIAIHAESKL

Row | inhibition [1] [%] | inhibition [2] [%] | inhibition [9] [%] | Structure (SMILES) | inhibition [3] | inhibition [4] | inhibition [5] | inhibition [6] | inhibition [7] | inhibition [8]
1 | 63.7 | 42.4 |  | C[C@H](C/C=C/C(C)(C)O)[C@H]1CC[C@@]2(C)[C@@H]3C=C[C@@]45OC[C@]3(CC[C@]12C)[C@@H]4CC[C@H](O[C@@H]1O[C@H](CO)[C@@H](O)[C@@H](O)[C@H]1O)C5(C)C [MOMORDICOSIDE F2] | Active | Active | Active |  |  | 
2 | 69 | 47.5 |  | COC(C)(C)/C=C/C[C@@H](C)[C@H]1CC[C@@]2(C)[C@@H]3[C@@H](O[C@@H]4O[C@H](CO)[C@@H](O)[C@H](O)[C@H]4O)C=C4[C@@H](CC[C@H](O)C4(C)C)[C@]3(C=O)CC[C@]12C | Active | Active | Active | Active | inactive | 
3 | 70.5 | 48.5 |  | COC(C)(C)/C=C/C[C@@H](C)[C@H]1CC[C@@]2(C)[C@@H]3C=C[C@@]45OC[C@]3(CC[C@]12C)[C@@H]4CC[C@H](O[C@@H]1O[C@H](CO)[C@@H](O)[C@@H](O)[C@H]1O)C5(C)C | Active | Active | Active |  |  | Active
4 | 60.7 | 56.4 |  | O=C(O)c1cc(O[C@@H]2OC[C@@H](O)[C@H](O)[C@H]2O)ccc1O | Active | Active | Active | Active | Active | 
5 | 63.5 | 35.9 |  | COC(C)(C)/C=C/C[C@@H](C)[C@H]1CC[C@@]2(C)[C@@H]3C=C[C@@]45OC[C@]3(CC[C@]12C)[C@@H]4CC[C@H](O[C@@H]1O[C@H](CO)[C@@H](O)[C@H](O)[C@H]1O)C5(C)C [MOMORDICOSIDE F1] | Active | Active | Active | Active |  | Active
6 |  |  | 88 | C[C@H]1O[C@H](O[C@H]2[C@H](O)[C@@H](O)[C@@H](O[C@H]3[C@H](O)[C@@H](O)C(O)O[C@@H]3CO)O[C@@H]2CO)[C@H](O)[C@@H](O)[C@@H]1N[C@H]1C=C(CO)[C@@H](O)[C@H](O)[C@H]1O (some centres not stated) |  |  |  |  |  | 
7 | 64.2 | 35.1 |  | C[C@H](C/C=C/C(C)(C)O)[C@H]1CC[C@@]2(C)[C@@H]3C=C[C@@]45OC[C@]3(CC[C@]12C)[C@@H]4CC[C@H](O[C@@H]1O[C@H](CO)[C@@H](O)[C@H](O)[C@H]1O)C5(C)C [MOMORDICOSIDE I] | Active | Active | Active | Active | Active | 
8 | 66.4 | 49.4 |  | C[C@H](CC(O)C(O)C(C)(C)O)[C@H]1CC[C@@]2(C)[C@@H]3C=C[C@@]45OC[C@]3(CC[C@]12C)[C@@H]4CC[C@H](O[C@@H]1O[C@H](CO)[C@@H](O)[C@@H](O)[C@H]1O)C5(C)C (some centres not stated) | Active | Active | Active | Active | Active | 
